We go through 39 compounds from ChEMBL document CHEMBL4513216, “Probing the Open Global Health Chemical Diversity Library for Multistage-Active Starting Points for Next-Generation Antimalarials” (ACS Infect Dis, 2020).

This data set can be described thus: Toxicity liver stage against HepG2, at 10uM. In kind it is cell-based. To be noted: human, HepG2-A16-CD81EGFP cells; read-out: INHIBITION
Also noted: test concentration 10 uM, cell line HepG2-A16-CD81EGFP. The gist of the method: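 Uninfected HepG2-A16-CD81EGFP cells, 3 × 10^3 per well, 1536-well, plated on prespotted compound at 10 μM final, parasite-free screening media added to match infected plates; puromycin 10 μM positive, DMSO 0.5% negative; run in parallel with 48 h PbLuc assay at 37 °C, 5% CO2; viability by CellTiter-Glo luminescence, normalized to controls.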
With `CC(=O)N1CCC(c2cncc(N3CCC(O)C3)n2)CC1` (centres undefined), the cytotoxicity at 10 µM was found to be 5.57%. As for `CCOCCn1nc(C)cc1C(=O)N1CC[C@](C)(O)[C@H](C)C1`, the figure is -6.34%; as for `Cc1cc(N(C)Cc2ncc[nH]2)nc(-c2cccnc2)n1`, 4.37%; as for `Cc1noc(C)c1-c1nc(N(C)C)ncc1-c1cnccn1`, -22.8%.

`CCC1=N[C@@]2(CC[C@@H]3CN(Cc4ccccc4C)C[C@@H]32)C(=O)N1`: the cytotoxicity at 10 µM stood at 8.4%. `O=S(=O)(NCC1(O)CCOc2ccccc21)c1ccc(Br)s1` (centres undefined): the cytotoxicity at 10 µM turned out to be 1.43%. As for `Cc1nn(C)c2c(=O)n(C(C)C)c(NCCc3ccccc3)nc12`, the cytotoxicity at 10 µM turned out to be 65.3%.

Consider `Cc1csc(CCCNc2ccc(S(N)(=O)=O)cc2C#N)n1`, for which the cytotoxicity at 10 µM was -49%. Regarding `O=C(Cc1cccc(O)c1)N1CCCC(O)(CN2CCOCC2)CC1` (centres undefined), the cytotoxicity at 10 µM is -3.28%.

As for `Cc1ccc(F)c(CNc2ccn(CCC(N)=O)n2)c1`, the cytotoxicity at 10 µM was -4.75%. With `Cc1c(C(=O)N2CCCC(n3nnc4cc(F)ccc43)C2)cnn1C` (centres undefined), the cytotoxicity at 10 µM is -18.3%. As to `COc1ccccc1-c1ccnc2nc(N3CCCCC3)[nH]c(=O)c12`, the cytotoxicity at 10 µM worked out at 7.36%. For `C[C@@H]1CN(c2cccnn2)CC[C@@]1(O)C1CCOCC1`, the cytotoxicity at 10 µM worked out at 2.72%. To `CC(C)C1CN(Cc2nccn2C(C)C)CCC(=O)N1CC1CC1` (centres undefined) belongs -11%; to `Cc1noc([C@@H]2CC[C@@H]3[C@@H](CCN3c3nnc(C)s3)O2)n1`, 9.28%. On to `c1cc(COC[C@]23COC[C@H]2CN(CC2CCC2)C3)ccn1`, for which the cytotoxicity at 10 µM was -77.1%. As for `Cc1ccc(CC(=O)N2CSCC2C(=O)N(C)Cc2ccco2)o1` (centres undefined), the figure is -4.32%; as for `COc1ccc(NC(=O)N2CCCC2c2ccncc2)cn1` (centres undefined), 0.165%. Turning to `Cc1ccc(CC(=O)N2CCC(Nc3ccc(C)nn3)CC2)cn1`, the cytotoxicity at 10 µM was -4.75%. On to `Cc1ccoc1C(=O)N1CCO[C@H]2[C@H](OCC3CCOCC3)CC[C@@H]21`, for which the cytotoxicity at 10 µM is -6.42%.

For the compound `COCCN(C/C=C/c1ccccc1)Cc1ccccn1`, the cytotoxicity at 10 µM came out at 6.82%. Turning to `COc1ccc(Cl)cc1-c1cc(NC(=O)C2COCCO2)[nH]n1` (centres undefined), the cytotoxicity at 10 µM was -29.1%. With `Cc1cc(-c2cnc(N3CCOCC3)nc2-c2cccnc2C)on1`, the cytotoxicity at 10 µM is -21.4%. On to `CN(Cc1cccc(C(N)=O)c1)c1ncc(C(N)=O)cc1Cl`, for which the cytotoxicity at 10 µM was -3.73%. As for `OCCOc1ccc(NCc2cccc3cccnc23)cn1`, the cytotoxicity at 10 µM was -3.24%. Regarding `COCC(=O)N1CCc2nc(C)nc(NC(C)C)c2CC1`, the cytotoxicity at 10 µM was -102%. Consider `CCCN1C(=O)CC2(CCCNC2)C1=O` (centres undefined), for which the cytotoxicity at 10 µM is 4.1%. Turning to `COc1ccc(Cc2nc3c([nH]2)CC(C)(C)CNC3=O)cc1OC`, the cytotoxicity at 10 µM was -3.04%.

As to `CCN(CCCNC(=O)Nc1ccccc1C(C)C)S(C)(=O)=O`, the cytotoxicity at 10 µM was -0.132%.

In the case of `c1nc2c(c(N3CCCC(Cn4cncn4)C3)n1)CCC2` (centres undefined), the cytotoxicity at 10 µM turned out to be 52.4%. In the case of `CC(NC(=O)c1ccsc1)c1ccc2c(c1)NC(=O)CO2` (centres undefined), the cytotoxicity at 10 µM is -11.7%. As to `O=C(NCc1nnc2n1CCC2)c1cccc(Br)c1`, the cytotoxicity at 10 µM was -0.115%. Turning to `CCN1CC[C@@]2(C(=O)N3CCOCC3)CCN(C(=O)NC)CC[C@@H]12`, the cytotoxicity at 10 µM is -12.7%. `N[C@@H]1CC[C@@H](Nc2nccc(CCC(F)(F)F)n2)C1`: the cytotoxicity at 10 µM is -3.73%. For `Cc1nn(CCN2CCSCC2)cc1CNCc1ccccn1`, the cytotoxicity at 10 µM came out at 2.28%. On to `Cc1cccc(CN2CC3(CCN(Cc4ccco4)CC3)OCC2=O)n1`, for which the cytotoxicity at 10 µM was 8.1%. As for `Cc1nc2ccccc2n1CCNCc1cccc(O)c1`, the cytotoxicity at 10 µM was -3.89%. For the compound `Cc1scc(C(=O)N2CCC3(CCCN(C)C3=O)C2)c1-c1ccccc1` (centres undefined), the cytotoxicity at 10 µM was -6.05%.

For the compound `Cc1sc(NS(=O)(=O)c2ccccc2)nc1C(=O)NC1CC1`, the cytotoxicity at 10 µM came out at 5.73%.
